Screening results as filed in PubChem BioAssay.
NadD block: inhibitors of S. aureus NadD, primary screen, biochemical, colorimetric, uHTS; Nicotinate-nucleotide adenylyltransferase NadD (Staphylococcus aureus N315); purified NadD enzyme, colorimetric absorbance read-out; inhibition, % at 20 µM; 0.78% of 360,000 active; AID 602399, 2012; in the data active means inhibition above about 26%
PP5 primary: PP5 phosphatase inhibitors, primary screen, biochemical, fluorescence. Serine/threonine-protein phosphatase 5 (Homo sapiens), P53041. purified PP5c, OMFP substrate fluorescence. inhibition, % at 6.7 µM. 0.18% of 320,000 active. AID 1987, 2009;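 active means inhibition above the campaign's mean inhibition across all tested compounds plus 3 SD, cut at about 9.5% in these data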
HCV core dimer: inhibitors of HCV core protein dimerization, primary screen, biochemical, TR-FRET, high-throughput | TR-FRET GST/Flag-core106 dimerization, 1536-well | inhibition, % at 5 µM | 0.33% of 300,000 active | AID 1899, 2009;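 active means inhibition above the mean of all tested compounds plus 3 SD, set per screening campaign, cut at about 45% in these data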
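Assay system: tagged HCV core106 pair (GST and Flag); medium: KF-containing HEPES buffer, pH 7.45, DTT, CHAPS, BSA; also added: Eu donor and XL665 acceptor anti-tag antibodies; dosing: 5 µM single dose; timing: compound-protein-antibody incubation 4 h at 22.5 °C; signal: TR-FRET 671 and 617 nm emission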
Fh CTSL1 inh: Fasciola hepatica cathepsin L1 inhibitors, primary screen, counter-screen for PFM18AAP inhibitor project, biochemical, QFRET, fluorogenic peptide substrate; recombinant F. hepatica cathepsin L1, Z-Leu-Arg-MCA fluorescence; inhibition, % at 5.96 µM; 0.49% of 300,000 active;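 active means inhibition above the mean of all tested compounds plus 3 SD, set per screening campaign, cut at about 17% in these data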
PP1 inh: PP1-alpha phosphatase inhibitors, primary screen, counter-screen for PP5 inhibitor project, biochemical, fluorescence, OMFP substrate, single point; Serine/threonine-protein phosphatase PP1-alpha catalytic subunit (Homo sapiens), P62136; purified PP1alpha; AID 2235, 2010; 0.9% of 320,000 active; inhibition, % at 6.7 µM;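 active means inhibition above the mean inhibition of all tested compounds plus 3 SD, computed separately for each screening campaign, cut at about 15% in these data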
Target sequence (P62136 whole entry, looked up): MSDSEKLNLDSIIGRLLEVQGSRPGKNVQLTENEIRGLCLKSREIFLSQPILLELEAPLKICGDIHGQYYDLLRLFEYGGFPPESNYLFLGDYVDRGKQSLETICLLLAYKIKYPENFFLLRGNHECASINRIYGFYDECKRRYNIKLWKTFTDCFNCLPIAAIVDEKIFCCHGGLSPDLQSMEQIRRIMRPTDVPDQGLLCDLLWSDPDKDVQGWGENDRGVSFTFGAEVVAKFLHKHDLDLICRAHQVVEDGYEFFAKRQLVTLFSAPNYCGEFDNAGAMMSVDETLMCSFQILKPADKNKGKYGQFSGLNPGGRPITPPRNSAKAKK
Myeloid diff 2: induction of myeloid progenitor differentiation, primary screen, cell-based, flow cytometry, MLPCN library; calls only at 10 µM; ER-HoxA9 myeloid progenitors, lysozyme-GFP differentiation; 1% of 360,000 active; AID 624256, 2012;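 active means normalized GFP-positive differentiation at or above the plate's own cutoff, the solvent-only control mean plus 3 SD; inconclusive means no clear call, values can overlap the other calls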;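 further: cells exposed to compound for four days before flow analysis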
Each line names hits and unclear results; the compound was inactive in the other large screens. Rows were chosen to be rich in hits. Some 3.1% of all compounds tested hit in one or more screens of this group.

CCS(=O)(=O)NCc1nnc2n1-c1ccc(Br)cc1C(c1ccccc1Cl)=NC2	none
CC1NC(=O)NC(=O)C1Br (stereo unspecified)	none (no result: PP5 primary, HCV core dimer, Fh CTSL1 inh, PP1 inh)
NCCc1cc(O)c(O)cc1O	NadD block 65 (no result: PP5 primary, HCV core dimer, Fh CTSL1 inh, PP1 inh)
C[C@@H]1CC[C@H]2[C@@H](C)C(=O)O[C@@H]3O[C@@]4(C)CC[C@@H]1[C@]32OO4	Myeloid diff 2 active
COC(=O)C1=C(c2cccc(OCc3ccccc3)c2)C[C@@H]2CC[C@H]1N2C(=O)NCCN1CCOCC1	none (no result: HCV core dimer, Fh CTSL1 inh)
O=C(O)C1CC2(Cl)C(Cl)=C(Cl)C1(Cl)C2(Cl)Cl (stereo unspecified)	none (no result: PP5 primary, HCV core dimer, Fh CTSL1 inh, PP1 inh)
CCC1(c2ccc(C)cc2)C(=O)NC(=S)NC1=O	none (no result: PP5 primary, HCV core dimer, Fh CTSL1 inh, PP1 inh)
Cc1ccc(S(=O)(=O)NCCC(=O)Nc2ccc(Cl)cc2C(=O)c2ccccc2)cc1	none
CC(C)OCCCNC(=O)c1c(N)n(CC2CCCO2)c2nc3ccccc3nc12 (stereo unspecified)	Myeloid diff 2 active
CCOC(=O)[C@@]1(C#N)[C@@H]2C=CC(C(N)=O)=CN2[C@@H](C(N)=O)[C@@H]1c1cccc(Cl)c1	Myeloid diff 2 active
CCN(CC)c1ccc(/C=C2\C(=O)NC(=S)N(C)C2=O)o1	Myeloid diff 2 active
O=C1NC(=O)N(Cc2ccc(F)cc2)C(=O)/C1=C\c1ccc([N+](=O)[O-])s1	NadD block 37
C=C(C=O)CC1CC(O)[C@]2(C)OC3CC4OC5C[C@]6(C)O[C@]7(C)CCC8OC9C[C@]%10(C)OC%11C(C)=CC(=O)OC%11CC%10OC9C[C@@H](C)C8OC7CC6O[C@]5(C)CC5OC5C4OC3CC2O1 (stereo partly specified)	HCV core dimer 49, Myeloid diff 2 inconclusive
O=C1NC(=O)N(Cc2ccco2)C(=O)/C1=C\c1cccn1CCOc1ccc(Cl)cc1	Myeloid diff 2 active
COC(=O)C1=C(c2ccc(-c3ccccc3)c(F)c2)C[C@@H]2CC[C@H]1N2C(=O)NCCNC(C)=O	none (no result: HCV core dimer, Fh CTSL1 inh)
COC(=O)C1=C(c2cccc(OCc3ccccc3)c2)C[C@@H]2CC[C@H]1N2C(=O)NCc1ccccc1C(F)(F)F	none (no result: HCV core dimer, Fh CTSL1 inh)
CC(C)CCn1c(N)c(C(=O)OCC2CCCO2)c2nc3ccccc3nc21 (stereo unspecified)	Myeloid diff 2 active
COc1ccc(CN2C(=O)NC(=O)/C(=C/c3ccc([N+](=O)[O-])s3)C2=O)cc1	NadD block 45
COc1cc(/C=C/[N+](=O)[O-])ccc1O	Myeloid diff 2 active
Cc1ccc2nc(-c3ccc(CN4CCC(n5c(=O)[nH]c6ccccc65)CC4)cc3)c(-c3ccccc3)nc2c1	none (no result: PP5 primary, HCV core dimer, Fh CTSL1 inh, PP1 inh)
CC(=O)OC[C@]12CCC(C)=C[C@H]1O[C@@H]1[C@H](O)[C@@H](OC(C)=O)[C@@]2(C)[C@]12CO2	Myeloid diff 2 active
N=C1c2ccccc2CN1NC(=O)c1ccco1	none (no result: PP5 primary, HCV core dimer, Fh CTSL1 inh, PP1 inh)
Cc1ccc(S(=O)(=O)N[C@@H](CCCCN)C(=O)CCl)cc1	Fh CTSL1 inh 85
COC(=O)C1=C(c2cccc3c2S(=O)(=O)c2ccccc2-3)C[C@@H]2CC[C@H]1N2C(=O)N1CCc2cc(OC)c(OC)cc2C1	none (no result: HCV core dimer, Fh CTSL1 inh)
CCN(CC)c1ccc(/C=C2\C(=O)NC(=S)N(c3ccc(OC)cc3OC)C2=O)o1	Myeloid diff 2 active
CC(NS(C)(=O)=O)c1nnc2n1-c1ccc(Br)cc1C(c1ccccc1Cl)=NC2 (stereo unspecified)	none
Cc1cccc(NC(=O)COC(=O)c2cc(C)n(C3CC3)c2C)c1	none (no result: HCV core dimer, Fh CTSL1 inh)
CC(C)c1cc(Br)c(NC(=O)Nc2cccnc2)c(Br)c1	none
CCCNC(=O)c1c(N)n(CC2CCCO2)c2nc3ccccc3nc12 (stereo unspecified)	none
